The record followed here is ChEMBL document CHEMBL1138182, “Structure activity relationships of 5-, 6-, and 7-methyl-substituted azepan-3-one cathepsin K inhibitors” (J Med Chem, 2006).

Bounds are passed on as bounds.

One data set deals with Cathepsin S (Homo sapiens, UniProt P25774). The data set can be described thus: Inhibition of human cathepsin S. To be noted: read-out: Ki app.
In data set [1] the target is T1, Cathepsin K (Homo sapiens, UniProt P43235).
T1 sequence (P43235 whole entry): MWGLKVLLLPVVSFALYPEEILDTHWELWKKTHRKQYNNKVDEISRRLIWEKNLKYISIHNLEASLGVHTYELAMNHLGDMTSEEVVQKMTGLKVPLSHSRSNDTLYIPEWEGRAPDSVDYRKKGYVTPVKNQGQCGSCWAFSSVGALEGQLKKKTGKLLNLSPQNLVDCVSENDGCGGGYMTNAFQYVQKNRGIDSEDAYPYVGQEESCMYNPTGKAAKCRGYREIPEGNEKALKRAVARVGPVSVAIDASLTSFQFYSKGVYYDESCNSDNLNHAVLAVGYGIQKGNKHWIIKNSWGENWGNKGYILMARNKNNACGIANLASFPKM
The data set can be described thus: Inhibition of human cathepsin K. Conditions: read-out: Ki app.

Data set [2] concerns the target T2, Cathepsin K (Rattus norvegicus, UniProt O35186).
T2 sequence (O35186 whole entry): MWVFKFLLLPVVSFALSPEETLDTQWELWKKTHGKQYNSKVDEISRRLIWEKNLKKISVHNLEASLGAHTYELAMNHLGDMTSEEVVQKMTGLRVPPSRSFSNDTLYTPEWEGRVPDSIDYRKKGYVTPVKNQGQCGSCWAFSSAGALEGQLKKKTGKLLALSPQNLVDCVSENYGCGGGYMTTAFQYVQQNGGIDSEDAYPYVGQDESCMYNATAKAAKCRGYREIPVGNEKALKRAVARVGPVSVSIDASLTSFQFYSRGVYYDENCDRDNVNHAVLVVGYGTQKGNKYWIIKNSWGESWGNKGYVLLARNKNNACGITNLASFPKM
As to the kind of experiment: Inhibition of rat cathepsin K. To be noted: read-out: Ki app. Put shortly:
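Recombinant enzyme; fluorogenic peptide substrate (typically Cbz-Phe-Arg-AMC) in 100 mM sodium acetate pH 5.5 with 20 mM cysteine and 5 mM EDTA, ambient temperature. Reaction started by adding enzyme to inhibitor plus substrate at variable inhibitor concentrations; AMC fluorescence (ex 360, em 460 nm) followed as progress curves. Ki,app obtained by fitting to the competitive velocity equation or the slow-binding progress-curve equation.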

Data set [3] is described as follows: Permeability in artificial membrane. To be noted: PAMPA; read-out: permeability. The data set is classed as ADME, cell membranes. On the technique in general: In PAMPA a lipid-coated filter parts donor from acceptor wells.
Data set [4] in a line: Volume of distribution in iv dosed cynomolgus monkey. It is filed as ADME, organism-based, Macaca fascicularis. To be noted: in vivo, read-out: Vdss. Put shortly:
(§1)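 Cynomolgus monkeys (male, n = 3) in an iv × po crossover. Dosed by 1-h iv infusion of 1-2 mg/kg via temporary saphenous vein catheter, then 2-4 mg/kg oral gavage 7 days later. Vehicle: aqueous <2% DMSO, <20% hydroxypropyl-β-cyclodextrin. Femoral-vein plasma measured by LC/MS/MS, LLOQ 1.0-10 ng/mL. Parameters by noncompartmental methods.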

The nature of data set [5]: Permeability in MDCK cells at 10 uM. The data set is classed as ADME, cell-based, Canis lupus familiaris. Conditions: dog, read-out: permeability. Put shortly: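 MDCK cells at passage 60-80, grown in MEM + 10% FBS at 37 °C, 5% CO2, seeded on Transwells and assayed 3 days after seeding. After ~1 h equilibration in HBSS with 25 mM glucose and 25 mM HEPES, 10 µM compound (1% DMSO final) was added apically. Basolateral concentration measured by LC/MS/MS over 3600 s, Papp calculated, duplicates, propranolol and mannitol controls.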

A further data set has as its target T3, Cathepsin L2 (Homo sapiens, UniProt O60911).
T3 sequence (O60911 whole entry): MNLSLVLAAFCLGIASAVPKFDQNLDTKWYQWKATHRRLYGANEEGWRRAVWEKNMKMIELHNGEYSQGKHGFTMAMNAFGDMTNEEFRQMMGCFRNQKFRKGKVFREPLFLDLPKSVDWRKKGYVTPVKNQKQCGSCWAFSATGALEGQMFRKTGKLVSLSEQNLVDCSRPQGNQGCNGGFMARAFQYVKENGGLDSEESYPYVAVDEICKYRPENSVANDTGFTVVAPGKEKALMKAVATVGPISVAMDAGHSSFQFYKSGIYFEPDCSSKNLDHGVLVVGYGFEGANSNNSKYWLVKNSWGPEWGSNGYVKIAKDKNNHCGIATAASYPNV
The data set can be described thus: Inhibition of human cathepsin V. To be noted: read-out: Ki app. Put shortly:
(§2)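 Recombinant human enzyme with fluorogenic substrate, typically Cbz-Phe-Arg-AMC, in 100 mM sodium acetate pH 5.5 with 20 mM cysteine and 5 mM EDTA, at ambient temperature. Enzyme added last to inhibitor plus substrate. AMC fluorescence read at ex 360/em 460. Progress curves at variable inhibitor concentrations were fitted for Ki,app, by competitive velocity equation or slow-binding exponential.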

Another data set has as its system Osteoclast. As to the kind of experiment: Effect on collagen […] in osteoclast bone resorption assay. It is filed as functional, cell-based. To be noted: Homo sapiens. In a few lines:
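Human osteoclastoma-derived osteoclasts on bovine cortical bone slices, incubated 48 h with a range of compound concentrations. Type-I collagen C-telopeptide release measured by ELISA.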

Data set [6] is described as follows: Oral bioavailability in cynomolgus monkey. The data set is classed as ADME, organism-based, Macaca fascicularis. To be noted: in vivo. In a few lines:
as §1

Data set [7] can be described thus: Half life in iv dosed cynomolgus monkey. It is filed as ADME, organism-based, Macaca fascicularis. Conditions: in vivo. Put shortly:
as §1

Data set [8] is described as follows: Clearance in iv dosed cynomolgus monkey. The data set is classed as ADME, organism-based, Macaca fascicularis. Conditions: in vivo. In a few lines:
as §1

The nature of data set [9]: Protein binding in plasma. To be noted: rat, read-out: PPB (converted). The data set is classed as ADME, cell-free. Put shortly: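 Rat plasma; binding determined by equilibrium dialysis or ultrafiltration.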
The target of a further data set is Cathepsin B (Homo sapiens, UniProt P07858). The data set can be described thus: Inhibition of human cathepsin B. Conditions: read-out: Ki app. Put shortly:
as §2

The nature of data set [10]: Half life in iv dosed Sprague-Dawley rat. To be noted: in vivo. The data set is classed as ADME, organism-based. Put shortly:
(§3)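 Male Sprague-Dawley rats, n = 3, iv/po crossover. Dosed iv as a 1-2 mg/kg 0.5-h infusion through an indwelling femoral vein catheter, then 2-4 mg/kg oral gavage 2 days later. Vehicle: aqueous, <2% DMSO, <20% hydroxypropyl-β-cyclodextrin. Tail-vein plasma sampled at timed intervals, measured by LC/MS/MS (LLOQ 1.0-10 ng/mL). Noncompartmental analysis.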

The nature of data set [11]: Volume of distribution in iv dosed Sprague-Dawley rat. It is filed as ADME, organism-based. To be noted: in vivo, read-out: Vdss. Put shortly:
as §3

The nature of data set [12]: Oral bioavailability in Sprague-Dawley rat. The data set is classed as ADME, organism-based. To be noted: in vivo. Put shortly:
as §3

Data set [13] is described as follows: Clearance in iv dosed Sprague-Dawley rat. It is filed as ADME, organism-based. Conditions: in vivo. Put shortly:
as §3

Cathepsin S, sequence (P25774 whole entry): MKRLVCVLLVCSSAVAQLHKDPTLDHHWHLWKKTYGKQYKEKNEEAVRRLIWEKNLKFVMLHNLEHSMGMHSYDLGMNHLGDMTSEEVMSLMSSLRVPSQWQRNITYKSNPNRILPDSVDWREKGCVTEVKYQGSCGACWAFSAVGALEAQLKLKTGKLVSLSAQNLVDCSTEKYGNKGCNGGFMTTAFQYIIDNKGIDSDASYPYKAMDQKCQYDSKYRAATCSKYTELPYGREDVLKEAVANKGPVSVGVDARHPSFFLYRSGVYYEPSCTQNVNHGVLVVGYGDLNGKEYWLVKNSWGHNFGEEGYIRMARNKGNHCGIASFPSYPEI

As for `CC(C)C[C@H](NC(=O)c1cc2ccccc2o1)C(=O)N[C@H]1C[C@@H](C)CN(S(=O)(=O)c2ccccn2)CC1=O`, the values for the Ki at Cathepsin S, on Cathepsin K [1] and at Cathepsin K [2] were 350 nM, 29 nM and over 1000 nM, respectively.

In the case of `CC(C)C[C@H](NC(=O)c1cc2ccccc2o1)C(=O)N[C@@H]1CC[C@@H](C)N(S(=O)(=O)c2ccccn2)CC1=O`, the Ki on Cathepsin S came out at 92 nM; on Cathepsin K [2] it was 430 nM.

`CC(C)C[C@H](NC(=O)c1cc2ccccc2o1)C(=O)N[C@H]1CC[C@H](C)N(S(=O)(=O)c2ccccn2)CC1=O`: the results for the Ki on Cathepsin S and at Cathepsin K [2] were 42 nM and 680 nM, respectively.

The IC50 is the point on the concentration scale where inhibition reaches its midpoint. In general, bioavailability refers to dose-corrected exposure relative to a reference, in per cent. As a reminder, the half-life is how long it takes for the measured level to halve. For orientation: clearance means a measure of how efficiently the substance is removed, as volume per time. In the case of `CC(C)C[C@H](NC(=O)c1cc2ccccc2o1)C(=O)N[C@H]1CCCN(S(=O)(=O)c2ccccn2)CC1=O`, the Papp in data set [3] was 53 ×10⁻⁶ cm/s. In data set [4], the Vd stood at 0.72 L/kg. The Papp at 10 µM in data set [5] was found to be 57 ×10⁻⁶ cm/s. Also, the Ki on Cathepsin L2 was 1.8 nM. Moreover, in the data set with Osteoclast, half-maximal inhibition (IC50) was put at 63 nM. The compound further returned a bioavailability in data set [6] of 7.3%. The same compound returned a half-life in data set [7] of 36.5 min. Also, the clearance in data set [8] came out at 13.9 mL/min/kg. Moreover, the fraction unbound in [9] was 0.03.

In the case of `CC(C)C[C@H](NC(=O)c1cc2ccccc2o1)C(=O)N[C@H]1C(=O)CN(S(=O)(=O)c2ccccn2)CC[C@@H]1C`, the Ki at Cathepsin B was over 1000 nM; on Cathepsin K [1] it was 19 nM.

For the compound `CC(C)C[C@H](NC(=O)c1cc2ccccc2o1)C(=O)N[C@@H]1C[C@H](C)CN(S(=O)(=O)c2ccccn2)CC1=O`, the Ki at Cathepsin S was determined as 8.3 nM; on Cathepsin K [1], 4.5 nM; on Cathepsin K [2], 660 nM.

Take `CC(C)C[C@H](NC(=O)c1cc2ccccc2o1)C(=O)N[C@@H]1C(=O)CN(S(=O)(=O)c2ccccn2)CC[C@H]1C`: the Ki on Cathepsin B is over 1000 nM; on Cathepsin K [1], 1.5 nM.

For `CC(C)C[C@H](NC(=O)c1cc2ccccc2o1)C(=O)N[C@@H]1C[C@@H](C)CN(S(=O)(=O)c2ccccn2)CC1=O`, the Ki is 300 nM at Cathepsin S, 30 nM at Cathepsin K [1] and over 1000 nM at Cathepsin K [2].

In turn, `CC(C)C[C@H](NC(=O)c1cc2ccccc2o1)C(=O)N[C@@H]1C(=O)CN(S(=O)(=O)c2ccccn2)CC[C@@H]1C` had a half-life in [10] of 58.5 min. Further, the Vd in data set [11] is 4.7 L/kg. In data set [12], this compound came in with a bioavailability of under 5.4%. The Papp in data set [3] came out at 68 ×10⁻⁶ cm/s. In data set [13], the clearance amounted to 80.5 mL/min/kg. Also, the Papp at 10 µM in data set [5] was found to be 55 ×10⁻⁶ cm/s. In addition, the Ki on Cathepsin B is 32 nM; on Cathepsin K [1] it was 0.0099 nM. For the same compound, the IC50 in the data set on Osteoclast is 20 nM. For the same compound, the fraction unbound in data set [9] was 0.053.

The compound `CC(C)C[C@H](NC(=O)c1cc2ccccc2o1)C(=O)N[C@H]1C[C@H](C)CN(S(=O)(=O)c2ccccn2)CC1=O` registered a half-life in data set [10] of 51.6 min. Moreover, in data set [11], the Vd was determined as 1.46 L/kg. The compound also gave a bioavailability in data set [12] of 26.2%. In data set [3], the Papp is 56 ×10⁻⁶ cm/s. Moreover, the Ki at Cathepsin S amounted to 5.8 nM; at Cathepsin K [1], 0.14 nM; at Cathepsin K [2], 73 nM. The compound further yielded a clearance in data set [13] of 34.4 mL/min/kg. Moreover, the Papp at 10 µM in [5] was 49 ×10⁻⁶ cm/s. Also, it took 35 nM to reach half-maximal inhibition in the data set with Osteoclast (IC50). In addition, the fraction unbound in [9] was 0.044.

With `CC(C)C[C@H](NC(=O)c1cc2ccccc2o1)C(=O)N[C@@H]1CC[C@H](C)N(S(=O)(=O)c2ccccn2)CC1=O`, the results for the Ki at Cathepsin S and at Cathepsin K [2] were 110 nM and 790 nM, respectively.

As for `CC(C)C[C@H](NC(=O)c1cc2ccccc2o1)C(=O)N[C@H]1CC[C@@H](C)N(S(=O)(=O)c2ccccn2)CC1=O` [RELACATIB], the half-life in data set [10] came to 109 min; in [7], 168 min. Also, the values for the Vd in [11] and in data set [4] were 1.79 L/kg and 0.95 L/kg, respectively. The bioavailability in data set [12] amounted to 89.4%; in data set [6] it was 27.6%. Moreover, the Papp in [3] turned out to be 47 ×10⁻⁶ cm/s. Moreover, the Ki at Cathepsin S was found to be 1.6 nM; on Cathepsin L2 it was 0.063 nM; at Cathepsin B it was 13 nM; at Cathepsin K [2], 8 nM. The clearance in data set [13] was 19.5 mL/min/kg; in [8], 11.7 mL/min/kg. In addition, in data set [5], the Papp at 10 µM came to 47 ×10⁻⁶ cm/s. Inhibition in the data set on Osteoclast was half-maximal at 22 nM (IC50). Further, the fraction unbound in [9] is 0.032.

For `CC(C)C[C@H](NC(=O)c1cc2ccccc2o1)C(=O)N[C@H]1C(=O)CN(S(=O)(=O)c2ccccn2)CC[C@H]1C`, the results for the Ki on Cathepsin B and at Cathepsin K [1] were over 1000 nM and 42 nM, respectively.
